Assay results from ChEMBL document CHEMBL2086252, “Syntheses and evaluation of anticonvulsant activity of novel branched alkyl carbamates” (J Med Chem, 2012).
The source made the active and inactive calls. No cut-off for these calls is given here.

What was measured:
Mus musculus [1] = test: Anticonvulsant activity in albino CF1 mouse assessed as protection against subcutaneous metrazol-induced seizures at 100 mg/kg, ip after 4 hrs; assay type: functional, organism-based; set-up: dose 100 mg/kg
Procedure, shortened: (§1)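 Mice dosed ip at 30, 100 or 300 mg/kg, then tested 0.5 h and 4 h after administration in the MES or scMet test. Protection was recorded as animals protected over animals tested. Neurotoxicity was recorded as motor impairment or sedation, as animals affected over animals tested.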

Rattus norvegicus [2] = test: Neurotoxicity in pilocarpine-induced status epilepticus Sprague-Dawley albino rat model assessed as minimal motor impairment at 100 mg/kg, ip after 1 hr by rotarod test; assay type: toxicity, organism-based; set-up: dose 100 mg/kg, route intraperitoneal; conditions: in vivo
Mus musculus [3] = test: Neurotoxicity in albino CF1 mouse assessed as minimal motor impairment at 300 mg/kg, ip after 0.5 hrs by rotarod test; assay type: toxicity, organism-based; set-up: dose 300 mg/kg, route intraperitoneal; conditions: in vivo; procedure, shortened: as §1
Mus musculus [4] = test: Anticonvulsant activity in albino CF1 mouse assessed as protection against subcutaneous metrazol-induced seizures at 300 mg/kg, ip after 0.5 hrs; assay type: functional, organism-based; set-up: dose 300 mg/kg; procedure, shortened: as §1
Mus musculus [5] = test: Anticonvulsant activity in albino CF1 mouse assessed as protection against subcutaneous metrazol-induced seizures at 100 mg/kg, ip after 0.5 hrs; assay type: functional, organism-based; set-up: dose 100 mg/kg; procedure, shortened: as §1
Mus musculus [6] = test: Anticonvulsant activity in albino CF1 mouse assessed as protection against maximal electroshock-induced seizures at 100 mg/kg, ip after 0.5 hrs; assay type: functional, organism-based; set-up: dose 100 mg/kg; procedure, shortened: as §1
Rattus norvegicus [7] = test: Neurotoxicity in pilocarpine-induced status epilepticus Sprague-Dawley albino rat model assessed as minimal motor impairment at 300 mg/kg, ip after 0.25 hr by rotarod test; assay type: toxicity, organism-based; set-up: dose 300 mg/kg, route intraperitoneal; conditions: in vivo
Procedure, shortened: (§2)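 Rat pilocarpine status epilepticus model: test carbamate given at 0 or 30 min after the first observed Racine stage 3 motor seizure, which marks SE onset. Neurotoxicity was scored within the same model.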

Mus musculus [8] = test: Anticonvulsant activity in albino CF1 mouse assessed as protection against subcutaneous metrazol-induced seizures at 300 mg/kg, ip after 4 hrs; assay type: functional, organism-based; set-up: dose 300 mg/kg; procedure, shortened: as §1
Rattus norvegicus [9] = test: Neurotoxicity in pilocarpine-induced status epilepticus Sprague-Dawley albino rat model assessed as minimal motor impairment at 300 mg/kg, ip after 0.5 hrs by rotarod test; assay type: toxicity, organism-based; set-up: dose 300 mg/kg, route intraperitoneal; conditions: in vivo; procedure, shortened: as §2
Rattus norvegicus [10] = test: Neurotoxicity in Sprague-Dawley albino rat assessed as minimal motor impairment at 30 mg/kg, po by rotarod test; assay type: toxicity, organism-based; set-up: dose 30 mg/kg, route oral; conditions: in vivo
Procedure, shortened: (§3)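 Rats dosed orally. Anti-MES protection was scored as animals protected over animals tested at each time after dosing. Neurotoxicity was scored as motor impairment or sedation, as animals affected over animals tested.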

Mus musculus [11] = test: Neurotoxicity in albino CF1 mouse assessed as minimal motor impairment at 100 mg/kg, ip after 0.5 hrs by rotarod test; assay type: toxicity, organism-based; set-up: dose 100 mg/kg, route intraperitoneal; conditions: in vivo; procedure, shortened: as §1
Rattus norvegicus [12] = test: Anticonvulsant activity in Sprague-Dawley albino rat assessed as protection against maximal electroshock-induced seizures at 30 mg/kg, po after 2 hrs; assay type: functional, organism-based; set-up: dose 30 mg/kg; procedure, shortened: as §3
Mus musculus [13] = test: Anticonvulsant activity in albino CF1 mouse assessed as protection against subcutaneous metrazol-induced seizures at 30 mg/kg, ip after 0.5 hrs; assay type: functional, organism-based; set-up: dose 30 mg/kg; procedure, shortened: as §1
Rattus norvegicus [14] = test: Anticonvulsant activity in Sprague-Dawley albino rat assessed as protection against pilocarpine-induced status epilepticus at 200 mg/kg, ip; assay type: functional, organism-based; set-up: dose 200 mg/kg
Procedure, shortened: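 Pilocarpine status epilepticus model in rats. Number and severity of convulsive seizures were observed behaviourally.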

Rattus norvegicus [15] = test: Neurotoxicity in pilocarpine-induced status epilepticus Sprague-Dawley albino rat model assessed as minimal motor impairment at 100 mg/kg, ip after 0.5 hrs by rotarod test; assay type: toxicity, organism-based; set-up: dose 100 mg/kg, route intraperitoneal; conditions: in vivo
Rattus norvegicus [16] = test: Neurotoxicity in pilocarpine-induced status epilepticus Sprague-Dawley albino rat model assessed as minimal motor impairment at 100 mg/kg, ip after 2 hrs by rotarod test; assay type: toxicity, organism-based; set-up: dose 100 mg/kg, route intraperitoneal; conditions: in vivo
Mus musculus [17] = test: Anticonvulsant activity in albino CF1 mouse assessed as protection against maximal electroshock-induced seizures at 30 mg/kg, ip after 0.5 hrs; assay type: functional, organism-based; set-up: dose 30 mg/kg; procedure, shortened: as §1
Rattus norvegicus [18] = test: Neurotoxicity in pilocarpine-induced status epilepticus Sprague-Dawley albino rat model assessed as minimal motor impairment at 100 mg/kg, ip after 4 hrs by rotarod test; assay type: toxicity, organism-based; set-up: dose 100 mg/kg, route intraperitoneal; conditions: in vivo
Mus musculus [19] = test: Neurotoxicity in albino CF1 mouse assessed as minimal motor impairment at 30 mg/kg, ip after 4 hrs by rotarod test; assay type: toxicity, organism-based; set-up: dose 30 mg/kg, route intraperitoneal; conditions: in vivo; procedure, shortened: as §1
Mus musculus [20] = test: Neurotoxicity in albino CF1 mouse assessed as minimal motor impairment at 100 mg/kg, ip after 4 hrs by rotarod test; assay type: toxicity, organism-based; set-up: dose 100 mg/kg, route intraperitoneal; conditions: in vivo; procedure, shortened: as §1
Rattus norvegicus [21] = test: Neurotoxicity in pilocarpine-induced status epilepticus Sprague-Dawley albino rat model assessed as minimal motor impairment at 100 mg/kg, ip after 0.25 hr by rotarod test; assay type: toxicity, organism-based; set-up: dose 100 mg/kg, route intraperitoneal; conditions: in vivo
Rattus norvegicus [22] = test: Neurotoxicity in pilocarpine-induced status epilepticus Sprague-Dawley albino rat model assessed as minimal motor impairment at 300 mg/kg, ip after 2 hrs by rotarod test; assay type: toxicity, organism-based; set-up: dose 300 mg/kg, route intraperitoneal; conditions: in vivo; procedure, shortened: as §2
Rattus norvegicus [23] = test: Anticonvulsant activity in Sprague-Dawley albino rat assessed as protection against maximal electroshock-induced seizures at 30 mg/kg, po after 30 mins; assay type: functional, organism-based; set-up: dose 30 mg/kg; procedure, shortened: as §3
Mus musculus [24] = test: Anticonvulsant activity in albino CF1 mouse assessed as protection against subcutaneous metrazol-induced seizures at 30 mg/kg, ip after 4 hrs; assay type: functional, organism-based; set-up: dose 30 mg/kg; procedure, shortened: as §1
Rattus norvegicus [25] = test: Anticonvulsant activity in Sprague-Dawley albino rat assessed as protection against maximal electroshock-induced seizures at 30 mg/kg, po after 1 hr; assay type: functional, organism-based; set-up: dose 30 mg/kg; procedure, shortened: as §3
Mus musculus [26] = test: Neurotoxicity in albino CF1 mouse assessed as minimal motor impairment at 300 mg/kg, ip after 4 hrs by rotarod test; assay type: toxicity, organism-based; set-up: dose 300 mg/kg, route intraperitoneal; conditions: in vivo; procedure, shortened: as §1
Mus musculus [27] = test: Neurotoxicity in albino CF1 mouse assessed as minimal motor impairment at 30 mg/kg, ip after 0.5 hrs by rotarod test; assay type: toxicity, organism-based; set-up: dose 30 mg/kg, route intraperitoneal; conditions: in vivo; procedure, shortened: as §1
Mus musculus [28] = test: Anticonvulsant activity in albino CF1 mouse assessed as protection against maximal electroshock-induced seizures at 300 mg/kg, ip after 4 hrs; assay type: functional, organism-based; set-up: dose 300 mg/kg; procedure, shortened: as §1
Mus musculus [29] = test: Anticonvulsant activity in albino CF1 mouse assessed as protection against maximal electroshock-induced seizures at 300 mg/kg, ip after 0.5 hrs; assay type: functional, organism-based; set-up: dose 300 mg/kg; procedure, shortened: as §1
Mus musculus [30] = test: Anticonvulsant activity in albino CF1 mouse assessed as protection against maximal electroshock-induced seizures at 100 mg/kg, ip after 4 hrs; assay type: functional, organism-based; set-up: dose 100 mg/kg; procedure, shortened: as §1
Rattus norvegicus [31] = test: Neurotoxicity in pilocarpine-induced status epilepticus Sprague-Dawley albino rat model assessed as minimal motor impairment at 300 mg/kg, ip after 1 hr by rotarod test; assay type: toxicity, organism-based; set-up: dose 300 mg/kg, route intraperitoneal; conditions: in vivo; procedure, shortened: as §2
Mus musculus [32] = test: Anticonvulsant activity in albino CF1 mouse assessed as protection against maximal electroshock-induced seizures at 30 mg/kg, ip after 4 hrs; assay type: functional, organism-based; set-up: dose 30 mg/kg; procedure, shortened: as §1
Rattus norvegicus [33] = test: Anticonvulsant activity in Sprague-Dawley albino rat assessed as protection against maximal electroshock-induced seizures at 30 mg/kg, po after 4 hrs; assay type: functional, organism-based; set-up: dose 30 mg/kg; procedure, shortened: as §3
Rattus norvegicus [34] = test: Neurotoxicity in pilocarpine-induced status epilepticus Sprague-Dawley albino rat model assessed as minimal motor impairment at 30 mg/kg, ip after 1 hr by rotarod test; assay type: toxicity, organism-based; set-up: dose 30 mg/kg, route intraperitoneal; conditions: in vivo; procedure, shortened: as §2
Rattus norvegicus [35] = test: Neurotoxicity in pilocarpine-induced status epilepticus Sprague-Dawley albino rat model assessed as minimal motor impairment at 30 mg/kg, ip after 0.25 hr by rotarod test; assay type: toxicity, organism-based; set-up: dose 30 mg/kg, route intraperitoneal; conditions: in vivo; procedure, shortened: as §2
Rattus norvegicus [36] = test: Neurotoxicity in pilocarpine-induced status epilepticus Sprague-Dawley albino rat model assessed as minimal motor impairment at 30 mg/kg, ip after 4 hrs by rotarod test; assay type: toxicity, organism-based; set-up: dose 30 mg/kg, route intraperitoneal; conditions: in vivo; procedure, shortened: as §2
Rattus norvegicus [37] = test: Anticonvulsant activity in Sprague-Dawley albino rat assessed as protection against maximal electroshock-induced seizures at 30 mg/kg, po after 15 mins; assay type: functional, organism-based; set-up: dose 30 mg/kg; procedure, shortened: as §3
Rattus norvegicus [38] = test: Neurotoxicity in pilocarpine-induced status epilepticus Sprague-Dawley albino rat model assessed as minimal motor impairment at 300 mg/kg, ip after 4 hrs by rotarod test; assay type: toxicity, organism-based; set-up: dose 300 mg/kg, route intraperitoneal; conditions: in vivo; procedure, shortened: as §2
Rattus norvegicus [39] = test: Neurotoxicity in pilocarpine-induced status epilepticus Sprague-Dawley albino rat model assessed as minimal motor impairment at 30 mg/kg, ip after 2 hrs by rotarod test; assay type: toxicity, organism-based; set-up: dose 30 mg/kg, route intraperitoneal; conditions: in vivo; procedure, shortened: as §2
Rattus norvegicus [40] = test: Anticonvulsant activity in Sprague-Dawley albino rat assessed as protection against pilocarpine-induced status epilepticus at 130 mg/kg, ip administered 0 and 30 mins after status epilepticus onset
Rattus norvegicus [41] = test: Neurotoxicity in pilocarpine-induced status epilepticus Sprague-Dawley albino rat model assessed as minimal motor impairment at 30 mg/kg, ip after 0.5 hrs by rotarod test; assay type: toxicity, organism-based; set-up: dose 30 mg/kg, route intraperitoneal; conditions: in vivo; procedure, shortened: as §2

Row | Structure (SMILES) | Activity (Mus musculus [1]) | Activity (Rattus norvegicus [2]) | Activity (Mus musculus [3]) | Activity (Mus musculus [4]) | Activity (Mus musculus [5]) | Activity (Rattus norvegicus [7]) | Activity (Mus musculus [8]) | Activity (Rattus norvegicus [9]) | Activity (Rattus norvegicus [10]) | Activity (Mus musculus [11]) | Activity (Rattus norvegicus [12]) | Activity (Mus musculus [13]) | Activity (Rattus norvegicus [15]) | Activity (Rattus norvegicus [16]) | Activity (Mus musculus [17]) | Activity (Rattus norvegicus [18]) | Activity (Mus musculus [19]) | Activity (Mus musculus [20]) | Activity (Rattus norvegicus [21]) | Activity (Rattus norvegicus [22]) | also measured
1 | CC(C)(C)COC(N)=O | inactive | Non-toxic | Non-toxic | inactive | inactive | Toxic | inactive | Toxic | Non-toxic | Non-toxic | inactive | inactive | Non-toxic | Non-toxic | inactive | Non-toxic | Non-toxic | Non-toxic | Non-toxic | Toxic | Activity (Mus musculus [6]): inactive; Activity (Rattus norvegicus [14]): Active; Activity (Rattus norvegicus [23]): inactive; Activity (Mus musculus [24]): inactive; Activity (Rattus norvegicus [25]): inactive; Activity (Mus musculus [26]): Non-toxic; Activity (Mus musculus [27]): Non-toxic; Activity (Mus musculus [28]): inactive; Activity (Mus musculus [29]): inactive; Activity (Mus musculus [30]): inactive; Activity (Rattus norvegicus [31]): Toxic; Activity (Mus musculus [32]): inactive
2 | CC1(C)C(COC(N)=O)C1(C)C | inactive | Toxic | Toxic | Active | inactive | Toxic | inactive | Toxic | Non-toxic | Non-toxic | inactive | inactive | Toxic | Non-toxic | inactive | Non-toxic | Non-toxic | Non-toxic | Toxic | Toxic | Activity (Rattus norvegicus [33]): inactive; Activity (Rattus norvegicus [34]): Non-toxic; Activity (Rattus norvegicus [35]): Non-toxic; Activity (Rattus norvegicus [36]): Non-toxic; Activity (Rattus norvegicus [37]): inactive; Activity (Rattus norvegicus [38]): Non-toxic; Activity (Rattus norvegicus [39]): Non-toxic; Activity (Rattus norvegicus [23]): inactive; Activity (Rattus norvegicus [40]): inactive; Activity (Mus musculus [24]): inactive; Activity (Rattus norvegicus [41]): Non-toxic; Activity (Mus musculus [26]): Non-toxic; Activity (Mus musculus [27]): Non-toxic; Activity (Mus musculus [28]): inactive; Activity (Mus musculus [29]): Active; Activity (Mus musculus [30]): inactive; Activity (Rattus norvegicus [31]): Toxic; Activity (Mus musculus [32]): inactive
